Screening data: PubChem BioAssay, The Scripps Research Institute Molecular Screening Center
HIV Rev-RRE inh – inhibitors of HIV-1 Rev-RRE RNA interaction; Rev peptide-RRE RNA binding, FRET; 0.79% of 97,000 active; AID 704; inhibition, % at 8 µM;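 active means inhibition above the screen-wide mean plus 3 SD, cut at about 35% in these data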;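 further: 0% = median DMSO wells and 100% = median Neomycin B control wells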
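Test system: Cy5-tagged RRE RNA duplex with fluorescein-tagged Rev peptide; Probe or stimulus: labelled Rev peptide; Schedule: 5 min preincubation and 15 min binding, 25 °C; Signal: FRET fluorescence readout; Evaluation: % inhibition from 671/540 nm acceptor-to-donor ratio, scaled between controls; Control set: DMSO and neomycin B.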
S1P2 ag – activates the human S1P2 receptor. O95136. S1P2-expressing cell line, agonist reporter read-out. activation, % at 4.5 µM. 0.46% of 97,000 active; in the data active means activation above about 16%;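 further: 0% = vehicle low control and 100% = maximal reference agonist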
EphB4 ephrin blk – EphB4-ephrin-B2 interaction antagonism; P54760; AID 720; 0.15% of 97,000 active; inhibition, % at 7 µM; EphB4 LBD / TNYL-RAW-Alexa532 peptide, fluorescence polarization;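 active means inhibition above the screen-wide mean inhibition plus 3 SD, cut at about 15% in these data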;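 further: 0% = DMSO wells and 100% = excess unlabeled TNYL-RAW peptide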
GALR2 agonist – activates the human galanin receptor 2 | GALR2-expressing cells, agonist activation read-out | 0.48% of 140,000 active | activation, % (test concentration not listed) | AID 803; in the data active means activation above about 5%, passing the limit was not always enough;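 further: 0% = vehicle buffer wells and 100% = reference agonist at full effect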
Target sequence (O43603 whole entry, looked up): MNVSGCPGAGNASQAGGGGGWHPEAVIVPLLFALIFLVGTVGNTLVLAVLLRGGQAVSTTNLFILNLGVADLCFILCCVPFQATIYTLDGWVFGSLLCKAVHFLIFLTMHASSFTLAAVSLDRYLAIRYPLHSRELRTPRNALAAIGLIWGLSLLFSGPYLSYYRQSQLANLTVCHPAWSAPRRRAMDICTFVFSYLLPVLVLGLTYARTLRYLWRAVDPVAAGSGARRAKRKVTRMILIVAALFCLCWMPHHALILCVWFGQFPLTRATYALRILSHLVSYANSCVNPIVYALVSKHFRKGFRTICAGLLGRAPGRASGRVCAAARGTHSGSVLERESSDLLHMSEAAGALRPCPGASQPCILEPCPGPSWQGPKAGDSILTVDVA
GALR2 antag – blocks the human galanin receptor 2. GALR2-expressing cells, antagonist mode. inhibition, % at 4 µM. 0.39% of 140,000 active. AID 828; in the data active means inhibition above about 27%;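 further: cells stimulated with galanin 1-16 at roughly its EC80; 0% = agonist challenge control and 100% = basal control without agonist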
S1P2 blocker – blocks the human S1P2 receptor; 0.21% of 97,000 active; AID 736; inhibition, % at 5 µM; O95136; cell-based S1P2 antagonist assay, inhibition at 5 uM; in the data active means inhibition above about 45%;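 further: CRE beta-lactamase reporter cells expressing human S1P2 stimulated with S1P; 0% = agonist at EC80 alone and 100% = agonist plus reference antagonist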
* = called active by the depositor; · = no result given; [ ] = another dose, or the depositor's remark. Sampled rows, rich in hits. Any-hit rate of the full collection: about 1.8%.

SMILES	HIV Rev-RRE inh	S1P2 ag	EphB4 ephrin blk	GALR2 agonist	GALR2 antag	S1P2 blocker
N#C/C(=C/c1ccc(N2CCOCC2)o1)c1ccc(Cl)cc1	113*[fluorescence artefact?]	-11	4	-1	7	39
O=C(O)C(=O)/C(=C\c1cccc2ccccc12)c1ccc2ccccc2n1	89*[fluorescence artefact?]	-2	2	0	0	1
CCn1cc(C(=O)Nc2ccc3c(c2)OCCO3)c2cc(OC)c(OC)cc2c1=O	5	29*	3	-2	-7	1
COc1ccc(C2CC(C(F)(F)F)n3nc(C(N)=O)c(Cl)c3N2)cc1OC (centres undefined)	-1	24*	7	1	8	16
Cc1ccc(S(=O)(=O)/N=C(/c2ccc(F)cc2)N2CCCCC2)cc1	·	·	·	-1	-3	·
CC1(C)C2CCC1(CS(=O)(=O)Nc1ccc(S(=O)(=O)N3CCCCC3)cc1)C(=O)C2 (centres undefined)	·	·	·	-1	6	·
N#Cc1ncc(C(F)(F)F)cc1Sc1ccc(N)cc1	16	-3	16*	2	-11	-6
NC(=O)C[n+]1cccc2ccccc21	37*	-3	0	-1	9	8
O=C1S/C(=C\c2ccc(N3CCOCC3)o2)C(=O)N1Cc1ccc(F)cc1	117*[fluorescence artefact?]	-6	8	-3	5	12
CCOc1ccccc1C1C(C#N)=C(N)SC(N)=C1C#N	37*	-3	2	1	7	-8
Brc1ccc(-c2cn3nc4c(nc3n2)CCCC4)cc1	25	-2	5	3	-1	-15
COc1ccc(C2C=C(c3ccccc3)Nc3nc(CCCO)nn32)cc1 (centres undefined)	40*	-4	-3	0	20	33
CC1(C)CC(=O)C2=C(C1)Nc1ccccc1NC2c1ccccn1 (centres undefined)	·	·	·	-2	13	·
Cc1c(OCc2ccc(C(=O)O)o2)ccc2c3c(c(=O)oc12)CCC3	-4	0	-1	0	-31	14
Cc1ccc(/C=C2\SC(N3CCN(C(c4ccccc4)c4ccccc4)CC3)=NC2=O)o1	·	·	·	0	4	·
Cc1cc2c(cc1C)NC(c1c(C)n(C)n(-c3ccccc3)c1=O)C1=C(CC(C)(C)CC1=O)N2 (centres undefined)	107*[fluorescence artefact?]	-7	5	-3	16	13
CCOC(=O)CC(=O)CSc1nc(-c2ccc3c(c2)OCO3)cc(C(F)(F)F)c1C#N	61*	0	-4	-1	8	-12
CC(C)c1ccc2nc3sc(C(=O)N4CCc5ccccc5C4)c(N)c3cc2c1	57*	-4	-4	-3	1	-12
COc1ccc(OC)c(C(=O)CSc2nc3cccnc3n2C)c1	4	32*	0	-3	8	-15
CCOC(=O)c1c(NC(=O)COc2cccc3c2CCN(C)C3=O)sc2c1CCC2	·	·	·	2	-1	·
CCOc1ccc(N(CC(=O)NCc2ccccc2)S(=O)(=O)c2c(C)noc2C)cc1	7	-4	1	-3	0	12
C/C(=N/NC(=O)c1ccc2c(c1)OCO2)c1cccc(NC(=O)C(C)(C)C)c1	1	41*	-1	-1	20	-12
CCCOc1ccccc1Cn1c(=O)oc2ccc(C)cc21	5	4	-4	0	14	-15
C/C(=N\O)C(=O)NCCN(C)C	·	·	·	0	5	·
CCOC(=O)c1nc(S(C)(=O)=O)ncc1Cl	0	-6	-3	-2	36*	24
SMILES	HIV Rev-RRE inh	S1P2 ag	EphB4 ephrin blk	GALR2 agonist	GALR2 antag	S1P2 blocker
O=C(Nc1cccnc1)C1COc2ccccc2O1 (centres undefined)	12	0	16*	-1	6	18
O=C(COC(=O)CNS(=O)(=O)c1ccc2ccccc2c1)Nc1ccccc1Sc1ccccc1	·	·	·	-1	-4	·
CN(C)c1ccc(-c2nn3c(-c4ccccc4Cl)nnc3s2)cc1	6	-4	1	5	-11	-30
O=C(N/N=C/C=C/c1ccccc1)C(O)c1ccccc1 (centres undefined)	-1	-5	-9	-5	30*	9
CCC(C)NC(=O)c1ccccc1C(=O)NC(C)CC (centres undefined)	11	-1	2	-2	-16	58*
CC1CC1C(=O)Nc1nc(-c2cccs2)c(-c2cccs2)s1 (centres undefined)	·	·	·	0	3	·
C#CCNc1nc(CC)nc2c1nnn2Cc1ccccc1F	5	28*	2	0	-3	-30
